Results reported in publication PMC9049079 (RSC Advances, 2020).

Key:
[1] = biological target: T1, α-Glucosidase from Saccharomyces cerevisiae (Saccharomyces cerevisiae, UniProt P53341); experiment: α-Glucosidase inhibition assay; format: biochemical
[2] = biological target: T1, α-Glucosidase from Saccharomyces cerevisiae; experiment: Inhibitory kinetic analysis; format: biochemical
How it was run: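 Enzyme in 100 mM phosphate buffer pH 6.8 at 37 °C with varied pNPG and test compound at 0, 2, 4, 6, 10 μM. Reversibility was tested as rate vs enzyme at 1.35–5.40 × 10−2 μM final. Lineweaver–Burk plots used enzyme at 6.96 × 10−2 μM. Ki came from nonlinear regression to competitive, non-competitive and mixed models. Mean ± SD, n = 3.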

[3] = biological target: T1, α-Glucosidase from Saccharomyces cerevisiae; experiment: Fluorescence quenching of α-glucosidase; format: binding; details: for Kq (quenching rate constant): Kq = KSV/τ0, τ0 = 10^−8 s; for Kd: K a (binding constant); for ΔG°: ΔG = ΔH − TΔS
How it was run: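 Intrinsic fluorescence quenching: enzyme at 6.96 × 10−2 μM, titrated with test compound (0–1.10 μM final), 5 min equilibration, at 298, 304 and 310 K. Excitation 280 nm, emission 290–500 nm, slits 2.5 nm. Buffer (pH 6.8) and compound blanks were subtracted, with inner-filter correction from absorbance. KSV from linear F0/F vs [Q]. Ka and n from double-log plot. ΔH/ΔS from van't Hoff; ΔG = ΔH − TΔS.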

[4] = van't Hoff plot, 298, 304 and 310 K

T1 sequence (P53341 whole entry): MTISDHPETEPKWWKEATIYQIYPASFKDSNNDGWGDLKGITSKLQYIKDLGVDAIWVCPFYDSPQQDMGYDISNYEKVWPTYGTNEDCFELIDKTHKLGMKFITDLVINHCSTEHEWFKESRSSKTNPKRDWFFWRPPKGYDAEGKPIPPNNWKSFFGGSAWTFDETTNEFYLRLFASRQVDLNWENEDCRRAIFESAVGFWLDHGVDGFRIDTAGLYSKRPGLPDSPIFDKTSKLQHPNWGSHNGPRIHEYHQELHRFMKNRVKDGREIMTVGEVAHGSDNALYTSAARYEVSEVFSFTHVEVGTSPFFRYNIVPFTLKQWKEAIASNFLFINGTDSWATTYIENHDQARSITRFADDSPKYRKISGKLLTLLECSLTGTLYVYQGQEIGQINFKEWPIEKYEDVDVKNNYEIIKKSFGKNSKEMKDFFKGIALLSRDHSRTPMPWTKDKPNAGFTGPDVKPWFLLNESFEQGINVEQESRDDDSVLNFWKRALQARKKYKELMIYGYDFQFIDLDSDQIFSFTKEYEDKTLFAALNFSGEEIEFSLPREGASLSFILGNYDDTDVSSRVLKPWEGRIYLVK

IC50 [1]: 4.39 ± 0.74 µM
Ki [2]: 5.38 ± 0.24 µM
type of inhibition (mechanism) ([2]; Lineweaver–Burk plots, piceatannol 0-10 μM): non-competitive
reversibility of inhibition ([2]; plots of υ versus [α-glucosidase], piceatannol 0-10 μM): reversible
Kq (quenching rate constant) ([3]; 298 K): 5.02e+13 M⁻¹ s⁻¹
Kq (quenching rate constant) ([3]; 304 K): 7.01e+13 M⁻¹ s⁻¹
Kq (quenching rate constant) ([3]; 310 K): 1.604e+14 M⁻¹ s⁻¹
Kd ([3]; T 298 K): 2.03 µM
Kd ([3]; T 304 K): 1.38 µM
Kd ([3]; T 310 K): 0.739 µM
K SV (Stern–Volmer quenching constant) ([3]; T 298 K): 5.02 ± 0.039 ×10^5 L mol^−1
n (number of binding sites per α-glucosidase molecule) ([3]; T 298 K): 1.17 ± 0.057
ΔG° ([3]; T 298 K): -7.741 ± 2.3 kcal/mol
K SV (Stern–Volmer quenching constant) ([3]; T 304 K): 7.01 ± 0.032 ×10^5 L mol^−1
n (number of binding sites per α-glucosidase molecule) ([3]; T 304 K): 1.16 ± 0.045
ΔG° ([3]; T 304 K): -8.207 ± 2.3 kcal/mol
K SV (Stern–Volmer quenching constant) ([3]; T 310 K): 16.04 ± 0.049 ×10^5 L mol^−1
n (number of binding sites per α-glucosidase molecule) ([3]; T 310 K): 1.32 ± 0.017
ΔG° ([3]; T 310 K): -8.676 ± 2.3 kcal/mol
ΔH° [3, 4]: 15.43 ± 2.31 kcal/mol
ΔS° [3, 4]: 325.31 ± 31.80 J mol^−1 K^−1
Compound: Oc1cc(O)cc(/C=C/c2ccc(O)c(O)c2)c1 [piceatannol, Piceatannol]
